From PMC10249145 (Cardiovascular & hematological agents in medicinal chemistry, 2023)
Where a name gives a salt, the structure may show the parent alone.

Legend:
human plasma [1] = settings: normal human plasma, positive controls; cited from earlier work
human plasma [2] = settings: normal human plasma, positive controls; cited from earlier work; remark: listed apart in the source
human FXIIa = biological target: T1, human FXIIa (Homo sapiens, UniProt P00748); test: Direct inhibition of human FXIIa, chromogenic substrate hydrolysis assay; format: biochemical; settings: ± 1 S.E.; for IC50: Tris-HCl buffer pH 7.4, 37 °C; for DeltaY (efficacy of inhibition) / HS (Hill slope): pH 7.4, 37 °C
T1 sequence (P00748 20-615): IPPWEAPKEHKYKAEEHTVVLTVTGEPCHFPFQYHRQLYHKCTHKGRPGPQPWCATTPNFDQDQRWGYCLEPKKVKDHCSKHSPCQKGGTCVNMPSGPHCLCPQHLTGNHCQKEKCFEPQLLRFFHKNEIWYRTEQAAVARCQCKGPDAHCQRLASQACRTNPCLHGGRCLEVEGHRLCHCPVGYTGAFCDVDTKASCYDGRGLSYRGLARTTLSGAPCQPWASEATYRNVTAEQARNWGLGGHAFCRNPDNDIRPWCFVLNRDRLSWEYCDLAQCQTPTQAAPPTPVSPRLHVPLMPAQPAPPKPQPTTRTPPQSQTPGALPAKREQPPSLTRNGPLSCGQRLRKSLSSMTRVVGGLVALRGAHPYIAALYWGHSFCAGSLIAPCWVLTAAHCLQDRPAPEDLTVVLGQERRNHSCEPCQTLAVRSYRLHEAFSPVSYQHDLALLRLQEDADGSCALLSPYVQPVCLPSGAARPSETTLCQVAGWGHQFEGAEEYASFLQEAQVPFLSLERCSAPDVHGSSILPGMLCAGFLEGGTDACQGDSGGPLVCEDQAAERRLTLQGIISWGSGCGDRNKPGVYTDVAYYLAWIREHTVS
Procedure, shortened: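 Human FXIIa (stock 200 nM) was preincubated for 5 min with test compound or vehicle in Tris-HCl pH 7.4 with NaCl, 2.5 mM CaCl2, 0.1% PEG8000 and 0.02% Tween80 at 37 °C. Spectrozyme FXIIa (stock 5 mM) was then added. Twelve in-well concentrations (500–0.0025 μM) were tested. Residual activity was taken from the initial A405 rate, and a logistic fit gave IC50, efficacy and Hill slope (±1 S.E.).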

Row | IC50 (human FXIIa; human FXIIa) [µM] | DeltaY (efficacy of inhibition) (human FXIIa; human FXIIa) [%] | HS (Hill slope) (human FXIIa; human FXIIa) | IC50 (human FXIIa; IC50, human FXIIa) [µM] | Structure (SMILES) | PT (EC×1.5) (human plasma [1]) [µM] | APTT (EC×1.5) (human plasma [2]) [μM^b]
1 |  |  |  |  | CC1CNc2c(cccc2S(=O)(=O)N[C@@H](CCCNC(=N)N)C(=O)N2CC[C@@H](C)C[C@@H]2C(=O)O)C1 (some centres unmarked) [Argatroban HCl] | ~0.13 | ~0.19
2 | 340 ± 30.5 | 103 ± 5 | 1.26 ± 0.27 |  | CNC(=O)c1nc(N)n(C(=O)c2ccc(C(C)(C)C)cc2)n1 [Inhibitor 5, 5-amino-1-(4-(tert-butyl)benzoyl)-N-methyl-1-1H-1,2,4-triazole-3-carboxamide] |  | 
3 |  | 122.4 ± 23.4 | 1.05 ± 0.55 | 699 | CC(C)(C)c1ccc(C(=O)n2nc(C(=O)O)nc2N)cc1 [Inhibitor 4, 5-amino-1-(4-(tert-butyl)benzoyl)-1H-1,2,4-triazole-3-carboxylic acid] |  | 
